The text below walks through data of ChEMBL document CHEMBL1139225, “Metabolism-based identification of a potent thrombin receptor antagonist” (J Med Chem, 2007).

Data set [1] has as its target T1, Proteinase-activated receptor 1 (Homo sapiens, UniProt P25116).
T1 sequence (P25116 whole entry): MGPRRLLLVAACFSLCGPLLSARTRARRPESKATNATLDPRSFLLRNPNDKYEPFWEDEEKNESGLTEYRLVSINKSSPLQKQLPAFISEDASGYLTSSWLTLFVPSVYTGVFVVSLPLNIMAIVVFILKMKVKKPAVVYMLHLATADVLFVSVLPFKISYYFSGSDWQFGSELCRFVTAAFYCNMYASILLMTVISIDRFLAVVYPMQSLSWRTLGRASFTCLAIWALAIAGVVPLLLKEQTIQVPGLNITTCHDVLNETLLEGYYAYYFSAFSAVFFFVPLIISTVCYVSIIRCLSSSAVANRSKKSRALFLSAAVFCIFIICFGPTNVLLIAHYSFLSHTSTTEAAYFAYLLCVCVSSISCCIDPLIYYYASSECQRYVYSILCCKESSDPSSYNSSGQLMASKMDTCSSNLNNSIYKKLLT
Put plainly: Displacement of [3H]haTRAP from PAR1 in human platelet membrane. The format is cell membranes. (In a radioligand displacement assay an active substance lowers the binding of a labelled ligand.)

Data set [2] is described as follows: AUC (0-6h) in rat at 10 mg/kg, po. Particulars: plasma. It is filed as ADME, organism-based. The arrangement: time < 6 hr, dose 10 mg/kg, route oral. The gist of the method: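 Rat oral pharmacokinetics at 10 mg/kg dosed in 20% HPβCD. Plasma exposure was reported as AUC(0-6).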
The nature of data set [3]: Solubility of the compound. It is filed as physicochemical.
Data set [4] can be described thus: AUC (0-24h) in cynomolgus monkey at 1 mg/kg, po. The format is ADME, organism-based, Macaca fascicularis. The arrangement: time < 24 hr, dose 1 mg/kg, route oral. Particulars: plasma. The gist of the method:
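Cynomolgus monkeys received a single oral dose of 1 mg/kg in 20% HPβCD. Blood levels were followed at various time points afterwards.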

The test system of data set [5] is Rattus norvegicus. Put plainly: Increase in liver to body weight ratio in Sprague-Dawley rat at 100 mg/kg, po. It is filed as functional. In a few lines:
(§1)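 Ten-day enzyme induction study. Fed male Sprague Dawley rats, four per group, were dosed orally once daily at 100 or 300 mg/kg in 0.4% methylcellulose. Liver/body weight ratio, spectral cytochrome P450, and CYP1A and CYP2B levels were expressed relative to a control group.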

Data set [6] deals with Rattus norvegicus. Put plainly: Increase in liver to body weight ratio in Sprague-Dawley rat at 300 mg/kg, po. It is filed as functional. The gist of the method:
as §1

Data set [7] relates to Rattus norvegicus. Put plainly: Increase in hepatic enzyme CYP2B in Sprague-Dawley rat at 300 mg/kg, po. The format is functional. In a few lines: as §1
For data set [8], the system named is Rattus norvegicus. As to the kind of experiment: Increase in hepatic enzyme CYP1A in Sprague-Dawley rat at 300 mg/kg, po. The format is functional. In a few lines:
as §1

In data set [9] the test system is Rattus norvegicus. As to the kind of experiment: Increase in hepatic enzyme CYP2B in Sprague-Dawley rat at 100 mg/kg, po. The format is functional. In a few lines: as §1
In data set [10] the test system is Rattus norvegicus. Put plainly: Increase in hepatic enzyme CYP1A in Sprague-Dawley rat at 100 mg/kg, po. It is filed as functional. The gist of the method:
as §1

A short description of data set [11]: AUC (0-24h) in Sprague-Dawley rat at 300 mg/kg, po after 1 day. It is filed as ADME, organism-based. Particulars: plasma. Also on record: time < 24 hr, dose 300 mg/kg, route oral. The gist of the method: (§2)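 Fed male Sprague Dawley rats, four per group, given the compound orally once daily for 10 consecutive days in 0.4% methylcellulose (100 and 300 mg/kg groups). On day 1 and day 10, plasma concentrations of parent and hydroxylated metabolites were measured at 1, 2, 4, 8, 12 and 24 h, giving AUC(0-24 h) and Cmax.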

A short description of data set [12]: AUC (0-24h) in Sprague-Dawley rat at 300 mg/kg, po after 10 days. The format is ADME, organism-based. The arrangement: time < 24 hr, dose 300 mg/kg, route oral. As to conditions: plasma. In a few lines:
as §2

Data set [13] in a line: Cmax in Sprague-Dawley rat at 300 mg/kg, po after 1 day. Particulars: in vivo. It is filed as ADME, organism-based. Also on record: dose 300 mg/kg, route oral. The gist of the method:
as §2

Data set [14] in a line: Cmax in Sprague-Dawley rat at 300 mg/kg, po after 10 days. Particulars: in vivo. It is filed as ADME, organism-based. Also on record: dose 300 mg/kg, route oral. In a few lines: as §2

pIC50: −log10 of the molar value. ≈ marks a conversion by molar mass, not a printed value.

Regarding `C[C@H]1OC(=O)[C@@H]2C[C@@H]3CC(F)(F)CC[C@H]3[C@H](/C=C/c3ccc(-c4cccc(Cl)c4)cn3)[C@H]12`, the pIC50 in data set [1] is 7.92. Further, in data set [2], the AUC(0-t) at 6 h was found to be 1200 ng·h/mL. Besides, the concentration in solution in data set [3] (solubility) came to 5 µM (≈ 2.29 µg/mL).
As to `C[C@H]1OC(=O)[C@@H]2C[C@@H]3CC(=O)CC[C@H]3[C@H](/C=C/c3ccc(-c4cccc(C(F)(F)F)c4)cn3)[C@H]12`, the AUC(0-t) at 24 h in [4] worked out at 31 ng·h/mL.
In the case of `C[C@H]1OC(=O)[C@@H]2C[C@@H]3CCCC[C@H]3[C@H](/C=C/c3ccc(-c4cccc(C(F)(F)F)c4)cn3)[C@H]12`, the Activity is given as 10% with Rattus norvegicus [5]; 34% in the data set with Rattus norvegicus [6]; 21 in the data set with Rattus norvegicus [7]; 3.6 in the data set on Rattus norvegicus [8]; 2.5 with Rattus norvegicus [9]; 1.8 in the data set with Rattus norvegicus [10]. The compound also returned an AUC(0-t) at 24 h in data set [11] of 35000 ng·h/mL. The compound also came in with an AUC at 24 h in data set [12] of 21000 ng·h/mL. Also, the values for the Cmax in data set [13] and in data set [14] were 29000 ng/mL and 17000 ng/mL, respectively.
`C[C@H]1OC(=O)[C@@H]2C[C@H]3[C@@H](CCC[C@H]3O)[C@H](/C=C/c3ccc(-c4cccc(C(F)(F)F)c4)cn3)[C@H]12` gave a pIC50 in [1] of 7.55.
In [1], `C[C@H]1OC(=O)[C@@H]2C[C@H]3[C@@H](CCCC3(F)F)[C@H](/C=C/c3ccc(-c4cccc(C(F)(F)F)c4)cn3)[C@H]12` gave a pIC50 of 7.28. The AUC(0-t) at 6 h in [2] came to 1200 ng·h/mL. The compound also showed a solubility in [3] of 5 µM (≈ 2.46 µg/mL).
Compound `C[C@H]1OC(=O)[C@@H]2C[C@@H]3CC[C@H](O)C[C@H]3[C@H](/C=C/c3ccc(-c4cccc(C(F)(F)F)c4)cn3)[C@H]12` had a pIC50 in data set [1] of 6.07.
Same read-out and setting: next, `Cc1ccccc1-c1ccc(/C=C/[C@H]2[C@@H]3CC[C@@H](O)C[C@H]3C[C@H]3C(=O)O[C@H](C)[C@@H]23)nc1`: 7.15.
Same read-out and setting: next, `C[C@H]1OC(=O)[C@@H]2C[C@@H]3CC(F)(F)CC[C@H]3[C@H](/C=C/c3ccc(-c4ccccc4F)cn3)[C@H]12`: 7.55; `C[C@H]1OC(=O)[C@@H]2C[C@@H]3C[C@H](O)CC[C@H]3[C@H](/C=C/c3ccc(-c4cccc(Cl)c4)cn3)[C@H]12`: 7.41.
`C[C@H]1OC(=O)[C@@H]2C[C@@H]3CC(F)(F)CC[C@H]3[C@H](/C=C/c3ccc(-c4cccc(F)c4)cn3)[C@H]12` had a pIC50 in data set [1] of 7.82.
On the same count and under the same terms, next, `C[C@H]1OC(=O)[C@@H]2C[C@@H]3C[C@H](O)CC[C@H]3[C@H](/C=C/c3ccc(-c4cccc(Cl)c4Cl)cn3)[C@H]12`: 7.78.
Same read-out and setting: then `C[C@H]1OC(=O)[C@@H]2C[C@@H]3CC(F)(F)CC[C@H]3[C@H](/C=C/c3ccc(-c4ccccc4Cl)cn3)[C@H]12`, with 7.96.

By pIC50 is commonly meant −log10 of the IC50, conventionally taken in molar units. By AUC(0-t) is commonly meant the area under the concentration-time curve up to a stated or last time point. One may read the solubility as the concentration that dissolves in the medium under given conditions. One may read the AUC as the area under the concentration-time curve, a measure of exposure. Broadly, the Cmax is the peak of the concentration-time curve.
